Laboratory results: ChEMBL document CHEMBL1255501, “Heteroresistance of Cryptococcus gattii to fluconazole” (2010)

Experiments:
[1] = system: Cryptococcus gattii species complex; test: Antimicrobial activity against Cryptococcus gattii serotype B isolate RB-11 assessed as concentration required for heteroresistance; format: functional, Cryptococcus bacillisporus
[2] = system: Cryptococcus gattii species complex; test: Antimicrobial activity against Cryptococcus gattii serotype B isolate RB22 assessed as heteroresistant isolates at 2 ug/ml; format: functional, Cryptococcus bacillisporus
In short: (§1)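 Population analysis: saline cell suspensions (1 × 103 to 4 × 10^3 CFU/ml) plated on plain YPD agar or YPD agar with various fluconazole concentrations; growth recorded after 72 h at 30°C; percentage of resistant subpopulation at each drug level calculated relative to drug-free plate growth.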

[3] = system: Cryptococcus gattii species complex; test: Antimicrobial activity against Cryptococcus gattii serotype C isolate H0058-1-2023 assessed as heteroresistant isolates at 2 ug/ml; format: functional, Cryptococcus bacillisporus; in short: as §1
[4] = system: Cryptococcus bacillisporus; test: Antimicrobial activity against Cryptococcus gattii serotype C isolate NIH191 assessed as heteroresistant isolates at 2 ug/ml; format: functional; in short: as §1
[5] = system: Cryptococcus gattii species complex; test: Antimicrobial activity against Cryptococcus gattii serotype B isolate NIH412 assessed as heteroresistant isolates at 4 ug/ml; format: functional, Cryptococcus bacillisporus
In short: (§2)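 Population analysis: cells suspended in sterile saline at 1 × 10³ to 4 × 10³ CFU/ml and plated on plain YPD agar or YPD agar with various fluconazole concentrations. Plates incubated at 30°C for 72 h. The resistant subpopulation at each concentration is recorded as a percentage of the population.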

[6] = system: Cryptococcus gattii species complex; test: Antimicrobial activity against Cryptococcus gattii serotype B isolate B3939 assessed as heteroresistant isolates at 4 ug/ml; format: functional, Cryptococcus bacillisporus; in short: as §2
[7] = system: Cryptococcus gattii species complex; test: Antimicrobial activity against Cryptococcus gattii serotype B isolate NIH190 assessed as heteroresistant isolates at 4 ug/ml; format: functional, Cryptococcus bacillisporus; in short: as §2
[8] = system: Cryptococcus gattii species complex; test: Antimicrobial activity against Cryptococcus gattii serotype B isolate B5765 assessed as heteroresistant isolates at 4 ug/ml; format: functional, Cryptococcus bacillisporus; in short: as §2
[9] = system: Cryptococcus gattii species complex; test: Antimicrobial activity against Cryptococcus gattii serotype C isolate NIH18 assessed as heteroresistant isolates at 4 ug/ml; format: functional, Cryptococcus bacillisporus; in short: as §1
[10] = system: Cryptococcus gattii species complex; test: Antimicrobial activity against Cryptococcus gattii serotype C isolate H0058-1-2023 assessed as heteroresistant isolates at 4 ug/ml; format: functional, Cryptococcus bacillisporus; in short: as §1
[11] = system: Cryptococcus gattii species complex; test: Antimicrobial activity against Cryptococcus gattii serotype B isolate RB-14 assessed as concentration required for heteroresistance; format: functional, Cryptococcus bacillisporus
[12] = system: Cryptococcus gattii species complex; test: Antimicrobial activity against Cryptococcus gattii serotype B isolate RB-17 assessed as concentration required for heteroresistance; format: functional, Cryptococcus bacillisporus
[13] = system: Cryptococcus gattii species complex; test: Antimicrobial activity against Cryptococcus gattii serotype B isolate RB-33 assessed as concentration required for heteroresistance; format: functional, Cryptococcus bacillisporus
[14] = system: Cryptococcus gattii species complex; test: Antimicrobial activity against Cryptococcus gattii serotype B isolate RAM-002 assessed as concentration required for heteroresistance; format: functional, Cryptococcus bacillisporus
[15] = system: Cryptococcus gattii species complex; test: Antimicrobial activity against Cryptococcus gattii serotype B isolate RAM-005 assessed as concentration required for heteroresistance; format: functional, Cryptococcus bacillisporus
[16] = system: Cryptococcus gattii species complex; test: Antimicrobial activity against Cryptococcus gattii serotype B isolate B5788 assessed as concentration required for heteroresistance; format: functional, Cryptococcus bacillisporus
In short: (§3)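 Fluconazole spot test: 10-fold serial dilutions of each single-colony-purified strain spotted on YPD agar alone and YPD agar with fluconazole at 4 to 128 μg/ml. The level of heteroresistance to fluconazole (LHF) is the lowest drug concentration at which minor resistant subpopulations emerge within the spot.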

[17] = system: Cryptococcus gattii species complex; test: Antimicrobial activity against Cryptococcus gattii serotype C isolate NIH178 assessed as concentration required for heteroresistance; format: functional, Cryptococcus bacillisporus
[18] = system: Cryptococcus gattii species complex; test: Antimicrobial activity against Cryptococcus gattii serotype C isolate H0058-1-78 assessed as concentration required for heteroresistance; format: functional, Cryptococcus bacillisporus
[19] = system: Cryptococcus gattii species complex; test: Antimicrobial activity against Cryptococcus gattii serotype C isolate H0058-1-2086 assessed as concentration required for heteroresistance; format: functional, Cryptococcus bacillisporus
[20] = system: Cryptococcus gattii species complex; test: Antimicrobial activity against Cryptococcus gattii serotype C isolate H0058-1-1875 assessed as concentration required for heteroresistance; format: functional, Cryptococcus bacillisporus
[21] = system: Cryptococcus gattii species complex; test: Antimicrobial activity against Cryptococcus gattii serotype C isolate H0058-1-1941 assessed as concentration required for heteroresistance; format: functional, Cryptococcus bacillisporus
[22] = system: Cryptococcus gattii species complex; test: Antimicrobial activity against Cryptococcus gattii serotype B isolate NIH367 assessed as heteroresistant isolates at 2 ug/ml; format: functional, Cryptococcus bacillisporus; in short: as §2
[23] = system: Cryptococcus gattii species complex; test: Antimicrobial activity against Cryptococcus gattii serotype B isolate NIH412 assessed as concentration required for heteroresistance; format: functional, Cryptococcus bacillisporus; in short: as §3
[24] = system: Cryptococcus deuterogattii; test: Antimicrobial activity against Cryptococcus gattii serotype B isolate NIH444 assessed as concentration required for heteroresistance; format: functional, Cryptococcus bacillisporus; in short: as §3
[25] = system: Cryptococcus gattii species complex; test: Antimicrobial activity against Cryptococcus gattii serotype B isolate NIH535 assessed as concentration required for heteroresistance; format: functional, Cryptococcus bacillisporus; in short: as §3
[26] = system: Cryptococcus gattii species complex; test: Antimicrobial activity against Cryptococcus gattii serotype B isolate NIH744 assessed as concentration required for heteroresistance; format: functional, Cryptococcus bacillisporus; in short: as §3
[27] = system: Cryptococcus gattii species complex; test: Antimicrobial activity against Cryptococcus gattii serotype B isolate NIH189 assessed as concentration required for heteroresistance; format: functional, Cryptococcus bacillisporus; in short: as §3
[28] = system: Cryptococcus gattii species complex; test: Antimicrobial activity against Cryptococcus gattii serotype B isolate RB-1 assessed as concentration required for heteroresistance; format: functional, Cryptococcus bacillisporus
[29] = system: Cryptococcus gattii species complex; test: Antimicrobial activity against Cryptococcus gattii serotype B isolate NIH409 assessed as concentration required for heteroresistance; format: functional, Cryptococcus bacillisporus; in short: as §3
[30] = system: Cryptococcus gattii species complex; test: Antimicrobial activity against Cryptococcus gattii serotype B isolate NIH76 assessed as concentration required for heteroresistance; format: functional, Cryptococcus bacillisporus; in short: as §3
[31] = system: Cryptococcus gattii species complex; test: Antimicrobial activity against Cryptococcus gattii serotype C isolate H0058-1-1686 assessed as heteroresistant isolates at 16 ug/ml; format: functional, Cryptococcus bacillisporus; in short: as §1
[32] = system: Cryptococcus deuterogattii; test: Antimicrobial activity against Cryptococcus gattii serotype B isolate NIH444 assessed as heteroresistant isolates at 32 ug/ml; format: functional, Cryptococcus bacillisporus; in short: as §2
[33] = system: Cryptococcus gattii species complex; test: Antimicrobial activity against Cryptococcus gattii serotype B isolate RAM15 assessed as heteroresistant isolates at 32 ug/ml; format: functional, Cryptococcus bacillisporus; in short: as §1
[34] = system: Cryptococcus gattii species complex; test: Antimicrobial activity against Cryptococcus gattii serotype B isolate B5788 assessed as heteroresistant isolates at 8 ug/ml; format: functional, Cryptococcus bacillisporus; in short: as §2
[35] = system: Cryptococcus gattii species complex; test: Antimicrobial activity against Cryptococcus gattii serotype B isolate RB14 assessed as heteroresistant isolates at 8 ug/ml; format: functional, Cryptococcus bacillisporus; in short: as §1
[36] = system: Cryptococcus gattii species complex; test: Antimicrobial activity against Cryptococcus gattii serotype C isolate H0058-1-78 assessed as heteroresistant isolates at 8 ug/ml; format: functional, Cryptococcus bacillisporus; in short: as §1
[37] = system: Cryptococcus gattii species complex; test: Antimicrobial activity against Cryptococcus gattii serotype C isolate NIH298 assessed as heteroresistant isolates at 8 ug/ml; format: functional, Cryptococcus bacillisporus
In short: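 Cell suspensions of 1 × 10^3 to 4 × 10^3 CFU/ml were made in sterile saline and plated on plain YPD agar or YPD agar with various fluconazole concentrations. Plates were incubated at 30°C for 72 h, and the percentage of resistant subpopulation emerging was recorded.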

[38] = system: Cryptococcus gattii species complex; test: Antimicrobial activity against Cryptococcus gattii serotype C isolate H0058-1-1941 assessed as heteroresistant isolates at 8 ug/ml; format: functional, Cryptococcus bacillisporus; in short: as §1
[39] = system: Cryptococcus gattii species complex; test: Antimicrobial activity against Cryptococcus gattii serotype C isolate H0058-1-818 assessed as heteroresistant isolates at 8 ug/ml; format: functional, Cryptococcus bacillisporus; in short: as §1
[40] = system: Cryptococcus gattii species complex; test: Antimicrobial activity against Cryptococcus gattii serotype B isolate NIH198 assessed as heteroresistant isolates at 16 ug/ml; format: functional, Cryptococcus bacillisporus; in short: as §2
[41] = system: Cryptococcus gattii species complex; test: Antimicrobial activity against Cryptococcus gattii serotype B isolate NIH184 assessed as heteroresistant isolates at 16 ug/ml; format: functional, Cryptococcus bacillisporus; in short: as §2
[42] = system: Cryptococcus deuterogattii; test: Antimicrobial activity against Cryptococcus gattii serotype B isolate NIH444 assessed as heteroresistant isolates at 16 ug/ml; format: functional, Cryptococcus bacillisporus; in short: as §2
[43] = system: Cryptococcus gattii species complex; test: Antimicrobial activity against Cryptococcus gattii serotype B isolate NIH189 assessed as heteroresistant isolates at 16 ug/ml; format: functional, Cryptococcus bacillisporus; in short: as §2
[44] = system: Cryptococcus gattii species complex; test: Antimicrobial activity against Cryptococcus gattii serotype C isolate NIH113 assessed as heteroresistant isolates at 16 ug/ml; format: functional, Cryptococcus bacillisporus; in short: as §1

OC(Cn1cncn1)(Cn1cncn1)c1ccc(F)cc1F [FLUCONAZOLE]
Activity [1]: 32 µg/mL
Activity [2]: 100%
Activity [3]: 100%
Activity [4]: 100%
Activity [5]: 0.07%
Activity [6]: 100%
Activity [7]: 100%
Activity [8]: 100%
Activity [9]: 100%
Activity [10]: 100%
Activity [11]: 32 µg/mL
Activity [12]: 32 µg/mL
Activity [13]: 32 µg/mL
Activity [14]: 32 µg/mL
Activity [15]: 32 µg/mL
Activity [16]: 8 µg/mL
Activity [17]: 32 µg/mL
Activity [18]: 32 µg/mL
Activity [19]: 32 µg/mL
Activity [20]: 32 µg/mL
Activity [21]: 32 µg/mL
Activity [22]: 100%
Activity [23]: 4 µg/mL
Activity [24]: 32 µg/mL
Activity [25]: 4 µg/mL
Activity [26]: 32 µg/mL
Activity [27]: 16 µg/mL
Activity [28]: 32 µg/mL
Activity [29]: 32 µg/mL
Activity [30]: 32 µg/mL
Activity [31]: 100%
Activity [32]: 0.5%
Activity [33]: 10%
Activity [34]: 5.7%
Activity [35]: 100%
Activity [36]: 100%
Activity [37]: 100%
Activity [38]: 100%
Activity [39]: 100%
Activity [40]: 1.9%
Activity [41]: 35%
Activity [42]: 100%
Activity [43]: 0.7%
Activity [44]: 100%
